The values below come from ChEMBL document CHEMBL1130275, “Novel N-substituted 3 alpha-[bis(4'-fluorophenyl)methoxy]tropane analogues: selective ligands for the dopamine transporter” (J Med Chem, 1997).

A value given as a limit tells only on which side of the number the result lay.

For experiment [1], the target named is T1, Sodium-dependent dopamine transporter (Rattus norvegicus, UniProt P23977). Kind of experiment: Displacement of [3H]WIN-35 428 from the dopamine transporter in rat caudate putamen. Type of experiment: tissue-based. In a few lines:
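Rat caudate putamen membranes washed in Krebs-HEPES pH 7.4, 0.5% w/v final. Filtration through BSA-soaked GF/B. Compounds run at 0.01 nM–100 μM, three experiments in triplicate. Ki derived by LIGAND nonlinear fitting of two-site binding.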

For experiment [2], the target named is T1, Sodium-dependent dopamine transporter. Kind of experiment: In vitro inhibition of dopamine uptake in rat tissue, was determined using [3H]DAU as radioligand. In a few lines: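 Rat caudate putamen slices (225 μm, cross-chopped) in oxygenated Krebs-HEPES at 37 °C. Stopped with ice-cold buffer and filtration. Accumulated label extracted with methanol/HCl and counted; filter blank subtracted. IC50 taken from the linear portion of the concentration–response curve by regression.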

Experiment [3] has as its target Sodium-dependent serotonin transporter (Rattus norvegicus, UniProt P31652). Kind of experiment: (§1) Compound is evaluated for binding to Serotonin transporter using [3H]citalopram as radioligand in rat brain. The experiment is classed as tissue-based. A digest of the protocol:
(§2)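 Binding data supplied by an outside contract lab using published methods. SERT: [3H]citalopram, 0.7 nM final. NET: [3H]desmethylimipramine, 3.0 nM final.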

In experiment [4] the target is T2, Muscarinic acetylcholine receptor M1 (Rattus norvegicus, UniProt P08482).
T2 sequence (P08482 whole entry): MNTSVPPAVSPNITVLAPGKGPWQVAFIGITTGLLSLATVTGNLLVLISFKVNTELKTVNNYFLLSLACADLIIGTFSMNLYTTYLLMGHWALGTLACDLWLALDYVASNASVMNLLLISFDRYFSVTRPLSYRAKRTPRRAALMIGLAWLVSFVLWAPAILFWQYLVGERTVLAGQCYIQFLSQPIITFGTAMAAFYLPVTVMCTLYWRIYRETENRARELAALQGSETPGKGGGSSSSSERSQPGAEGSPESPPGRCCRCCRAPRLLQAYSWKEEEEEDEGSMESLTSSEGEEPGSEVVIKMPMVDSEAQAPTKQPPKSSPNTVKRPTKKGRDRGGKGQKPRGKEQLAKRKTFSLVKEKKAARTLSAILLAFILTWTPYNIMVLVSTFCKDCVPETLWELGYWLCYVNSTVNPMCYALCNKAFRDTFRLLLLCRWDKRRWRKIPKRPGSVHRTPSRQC
Kind of experiment: Binding affinity against Muscarinic acetylcholine receptor M1 sites of rat. In a few lines:
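Whole rat brain minus cerebellum, membranes made by two-step centrifugation and resuspended in 10 mM Tris pH 7.4. Assay buffer is 10 mM Tris-HCl with 5 mM MgCl2. Membrane is preincubated 5 min with the compound, then [3H]pirenzepine 3 nM final is added for 1 h at 37 °C. Filtration through PEI-soaked GF/B. Compounds run at 0.01 nM–100 μM, ≥3 independent experiments in triplicate.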

Experiment [5] has as its target T3, Sodium-dependent noradrenaline transporter (Homo sapiens, UniProt P23975). Kind of experiment: Compound was evaluated for binding to Norepinephrine Transporter (NET). In a few lines:
as §2

Experiment [6] concerns the target T3, Sodium-dependent noradrenaline transporter. Kind of experiment: (§3) Compound was evaluated for binding to Norepinephrine Transporter (NET) using [3H]desmethylimipramine as radioligand. A digest of the protocol:
as §2

Experiment [7] deals with Sodium-dependent dopamine transporter (Rattus norvegicus) (UniProt P23977). Kind of experiment: Inhibition of binding of [3H]WIN-35 428 to dopamine transporter (in rat caudate putamen) by 10 uM of compound. The experiment is classed as tissue-based.
Sequence of Sodium-dependent dopamine transporter (Rattus norvegicus) (P23977 whole entry): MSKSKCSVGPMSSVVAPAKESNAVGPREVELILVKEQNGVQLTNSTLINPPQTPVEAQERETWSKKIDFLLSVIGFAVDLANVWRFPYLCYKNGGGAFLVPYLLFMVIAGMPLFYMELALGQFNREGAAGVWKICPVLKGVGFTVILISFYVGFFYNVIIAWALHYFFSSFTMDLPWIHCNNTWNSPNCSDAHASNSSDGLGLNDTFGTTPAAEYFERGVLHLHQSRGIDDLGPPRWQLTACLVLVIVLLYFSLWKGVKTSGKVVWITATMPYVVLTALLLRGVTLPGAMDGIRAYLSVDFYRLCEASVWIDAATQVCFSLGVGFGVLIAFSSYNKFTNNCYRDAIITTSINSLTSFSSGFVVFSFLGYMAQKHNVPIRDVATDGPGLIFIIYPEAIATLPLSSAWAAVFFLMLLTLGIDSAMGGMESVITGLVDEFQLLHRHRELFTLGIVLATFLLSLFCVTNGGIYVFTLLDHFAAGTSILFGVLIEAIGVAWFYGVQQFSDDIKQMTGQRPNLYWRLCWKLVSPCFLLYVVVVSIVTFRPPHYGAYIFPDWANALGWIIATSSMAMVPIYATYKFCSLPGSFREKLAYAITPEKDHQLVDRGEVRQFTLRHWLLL
The target in experiment [8] is T3, Sodium-dependent noradrenaline transporter. The experiment is described as §3. The settings on record: concentration not given here. In a few lines: as §2
For experiment [9], the target named is Sodium-dependent serotonin transporter (Rattus norvegicus) (UniProt P31652). The description is as §1. Type of experiment: tissue-based. The conditions noted are these: concentration not given here. In a few lines:
as §2

Sequence of Sodium-dependent serotonin transporter (Rattus norvegicus) (P31652 whole entry): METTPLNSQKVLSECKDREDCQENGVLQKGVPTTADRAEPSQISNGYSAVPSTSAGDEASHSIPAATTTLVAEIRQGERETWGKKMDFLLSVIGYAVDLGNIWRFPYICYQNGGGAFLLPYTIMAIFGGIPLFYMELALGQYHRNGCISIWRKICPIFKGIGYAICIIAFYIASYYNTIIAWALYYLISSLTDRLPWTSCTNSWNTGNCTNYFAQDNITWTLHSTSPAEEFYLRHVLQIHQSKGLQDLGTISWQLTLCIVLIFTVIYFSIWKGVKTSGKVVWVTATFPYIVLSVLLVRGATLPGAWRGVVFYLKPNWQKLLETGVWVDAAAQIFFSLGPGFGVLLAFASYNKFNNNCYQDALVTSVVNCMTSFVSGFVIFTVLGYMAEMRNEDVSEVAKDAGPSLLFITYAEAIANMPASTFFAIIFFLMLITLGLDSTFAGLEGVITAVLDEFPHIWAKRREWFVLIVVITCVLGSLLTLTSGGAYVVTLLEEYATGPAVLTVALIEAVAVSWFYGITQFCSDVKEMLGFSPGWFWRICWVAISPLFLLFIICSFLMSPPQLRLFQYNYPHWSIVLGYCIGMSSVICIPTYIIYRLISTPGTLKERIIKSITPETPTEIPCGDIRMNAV
Sequence of Sodium-dependent serotonin transporter (P31652 whole entry): as above
T1 sequence (P23977 whole entry): as the sequence (P23977 whole entry) above
T3 sequence (P23975 whole entry): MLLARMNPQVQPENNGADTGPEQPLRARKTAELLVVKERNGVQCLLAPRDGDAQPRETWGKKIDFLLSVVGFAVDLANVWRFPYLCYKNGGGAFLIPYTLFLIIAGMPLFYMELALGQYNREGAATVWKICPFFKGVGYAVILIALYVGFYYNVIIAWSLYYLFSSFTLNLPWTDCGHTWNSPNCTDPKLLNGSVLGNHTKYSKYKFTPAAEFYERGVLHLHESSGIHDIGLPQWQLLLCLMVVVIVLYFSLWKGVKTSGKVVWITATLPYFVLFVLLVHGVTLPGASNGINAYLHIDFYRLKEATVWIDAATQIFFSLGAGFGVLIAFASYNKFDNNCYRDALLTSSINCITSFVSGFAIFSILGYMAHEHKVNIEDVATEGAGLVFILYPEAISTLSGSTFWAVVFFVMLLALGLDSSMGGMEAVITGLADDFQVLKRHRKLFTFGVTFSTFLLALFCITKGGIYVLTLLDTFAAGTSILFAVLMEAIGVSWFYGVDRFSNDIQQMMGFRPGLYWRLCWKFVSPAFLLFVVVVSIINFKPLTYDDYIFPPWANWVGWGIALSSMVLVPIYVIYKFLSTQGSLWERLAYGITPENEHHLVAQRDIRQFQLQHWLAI

For the compound `O=[N+]([O-])c1ccc(CCCCN2[C@@H]3CC[C@H]2C[C@@H](OC(c2ccc(F)cc2)c2ccc(F)cc2)C3)cc1`, affinity in [1] was put at a Ki of 20.2 nM. Besides, the IC50 (commonly the concentration at which inhibition is half-maximal) in experiment [2] was 650 nM.
On to `O=[N+]([O-])c1ccc(-c2ccc(COCCN3C4CCC3CC(OC(c3ccc(F)cc3)c3ccc(F)cc3)C4)cc2)cc1` (configuration not stated), for which the Ki (usually a dissociation constant, usually derived from enzyme kinetics or from competition with a known ligand) in [1] turned out to be 57 nM.
For the compound `Fc1ccc(C(OC2CC3CCC(C2)N3)c2ccc(F)cc2)cc1` (configuration not stated), the inhibition constant Ki in experiment [3] was 2100 nM; in [1], 11.2 nM; in [4] it was 156 nM; in experiment [5], greater than 8 µM. This compound showed an IC50 in [2] of 9.7 nM.
In the case of `Fc1ccc(C(OC2CC3CCC(C2)N3CCCc2ccccc2)c2ccc(F)cc2)cc1` (configuration not stated), the Ki in experiment [3] amounted to 375 nM; in experiment [1], 41.9 nM; in [6] it was 3.52 µM; in [4], 136 nM. This compound yielded an IC50 in [2] of 230 nM.
For `Fc1ccc(CCCN2C3CCC2CC(OC(c2ccc(F)cc2)c2ccc(F)cc2)C3)cc1` (configuration not stated), the Ki in [1] is 60.7 nM.
For `CS(=O)(=O)N1C2CCC1CC(OC(c1ccc(F)cc1)c1ccc(F)cc1)C2` (configuration not stated), in [7], the inhibition (as a rule, how much of the control response was suppressed) was 18%.
Take `O=CN1C2CCC1CC(OC(c1ccc(F)cc1)c1ccc(F)cc1)C2` (configuration not stated): the figures for the inhibition in [8] and in experiment [9] were 29.4% and 1.6%, respectively. Moreover, the Ki in experiment [1] turned out to be 2020 nM; in [4], 12300 nM. Besides, the IC50 in experiment [2] was 5400 nM.
`C=CCN1C2CCC1CC(OC(c1ccc(F)cc1)c1ccc(F)cc1)C2` (configuration not stated): the Ki in experiment [3] is 1450 nM; in experiment [1], 29.9 nM; in experiment [6], 5.92 µM; in [4] it was 126 nM. In addition, the IC50 in experiment [2] was determined as 14 nM.
`Fc1ccc(C(OCCN2C3CCC2CC(OC(c2ccc(F)cc2)c2ccc(F)cc2)C3)c2ccc(F)cc2)cc1` (configuration not stated) had a Ki in [1] of 634 nM.
As to `CCCCN1C2CCC1CC(OC(c1ccc(F)cc1)c1ccc(F)cc1)C2` (configuration not stated), the Ki in experiment [3] was 1730 nM; in [1] it was 24.6 nM; in [6], 1.33 µM; in experiment [4], 251 nM. Also, in experiment [2], the IC50 came out at 370 nM.
For `CN1C2CCC1CC(OC(c1ccc(F)cc1)c1ccc(F)cc1)C2` (configuration not stated) [DIFLUOROBENZTROPINE], the Ki is 2440 nM in experiment [3] and greater than 8.5 µM in [6].
In [8], `Fc1ccc(CN2C3CCC2CC(OC(c2ccc(F)cc2)c2ccc(F)cc2)C3)cc1` (configuration not stated) returned an inhibition of 60%. In addition, the Ki in experiment [1] turned out to be 95.6 nM; in experiment [4], 611 nM. The IC50 in [2] came out at 200 nM.
For `Fc1ccc(C(OC2CC3CCC(C2)N3Cc2ccccc2)c2ccc(F)cc2)cc1` (configuration not stated), the Ki was found to be 82.2 nM in [1], 2.08 µM in experiment [6] and 773 nM in experiment [4]. The IC50 in [2] turned out to be 290 nM. This compound showed an inhibition in [9] of 74%.
In the case of `Cc1ccc(S(=O)(=O)N2C3CCC2CC(OC(c2ccc(F)cc2)c2ccc(F)cc2)C3)cc1` (configuration not stated), in experiment [7], the inhibition amounted to 0%.
For the compound `CC(=O)N1C2CCC1CC(OC(c1ccc(F)cc1)c1ccc(F)cc1)C2` (configuration not stated), the inhibition in experiment [8] came to 8.5%; in experiment [9] it was 1.3%. Further, the Ki in experiment [1] was 2340 nM. Besides, the IC50 in experiment [2] is 4600 nM.
As for `C[N+]1(C)[C@@H]2CC[C@H]1C[C@@H](OC(c1ccc(F)cc1)c1ccc(F)cc1)C2`, the inhibition is 38% in experiment [8] and 79% in experiment [9]. The Ki was 108 nM in [1] and 29.1 nM in experiment [4]. This compound also had an IC50 in experiment [2] of 130 nM.
Take `Fc1ccc(C(OC2CC3CCC(C2)N3CC2CC2)c2ccc(F)cc2)cc1` (configuration not stated): the Ki turned out to be 1190 nM in experiment [3], 32.4 nM in experiment [1], 4.79 µM in experiment [6] and 136 nM in experiment [4]. In [2], this compound yielded an IC50 of 180 nM.
